Measurements reported in ChEMBL document CHEMBL3808357, “Discovery of N-(3-((1-Isonicotinoylpiperidin-4-yl)oxy)-4-methylphenyl)-3-(trifluoromethyl)benzamide (CHMFL-KIT-110) as a Selective, Potent, and Orally Available Type II c-KIT Kinase Inhibitor for Gastrointestinal Stromal Tumors (GISTs)” (J Med Chem, 2016).
Calls of active or inactive are those of the source. The rule behind the calls is not given here.

Tests used:
[1] = target: Mast/stem cell growth factor receptor Kit (Homo sapiens) (UniProt P10721); assay: Inhibition of cKIT in human GIST882 cells assessed as suppression of STAT5 phosphorylation at Y694 up to 10 uM after 2 hrs by Western blot analysis; type: cell-based
Mast/stem cell growth factor receptor Kit (Homo sapiens), sequence (P10721 whole entry): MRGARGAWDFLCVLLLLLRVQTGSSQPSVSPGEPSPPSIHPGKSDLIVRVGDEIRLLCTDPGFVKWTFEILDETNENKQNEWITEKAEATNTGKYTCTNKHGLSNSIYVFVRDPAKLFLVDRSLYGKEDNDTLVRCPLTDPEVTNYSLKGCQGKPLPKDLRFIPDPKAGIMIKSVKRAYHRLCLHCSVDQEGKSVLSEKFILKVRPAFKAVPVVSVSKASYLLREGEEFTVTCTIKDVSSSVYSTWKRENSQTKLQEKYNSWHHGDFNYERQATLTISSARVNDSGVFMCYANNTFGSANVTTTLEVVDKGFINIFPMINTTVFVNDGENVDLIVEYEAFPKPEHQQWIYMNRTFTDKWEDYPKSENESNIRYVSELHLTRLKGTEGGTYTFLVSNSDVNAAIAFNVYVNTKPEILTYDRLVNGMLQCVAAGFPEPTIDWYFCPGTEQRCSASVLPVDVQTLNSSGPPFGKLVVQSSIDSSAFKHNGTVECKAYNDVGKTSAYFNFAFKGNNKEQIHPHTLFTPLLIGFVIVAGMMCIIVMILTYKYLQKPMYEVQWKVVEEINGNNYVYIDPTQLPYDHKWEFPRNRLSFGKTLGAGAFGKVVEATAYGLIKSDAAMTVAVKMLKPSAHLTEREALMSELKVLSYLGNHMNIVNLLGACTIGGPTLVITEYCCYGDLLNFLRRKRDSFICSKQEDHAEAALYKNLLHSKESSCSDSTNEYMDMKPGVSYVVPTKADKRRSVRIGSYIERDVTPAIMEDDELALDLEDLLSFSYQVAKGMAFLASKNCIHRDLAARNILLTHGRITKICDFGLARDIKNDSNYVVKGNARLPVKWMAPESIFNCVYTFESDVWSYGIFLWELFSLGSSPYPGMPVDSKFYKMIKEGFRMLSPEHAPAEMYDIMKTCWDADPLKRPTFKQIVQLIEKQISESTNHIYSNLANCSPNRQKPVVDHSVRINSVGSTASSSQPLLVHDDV

[2] = Apparent clearance in Sprague-Dawley rat plasma at 1 mg/kg, iv; type: ADME, organism-based; details: read-out: CL(app) (converted)
How it was run: (§1)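 Male Sprague-Dawley rats, 8 weeks old, fasted overnight, dosed iv or orally. Formulation was 5% DMSO/40% PEG400/55% saline at 1 mg/mL. Blood (~0.2 mL) was drawn from the jugular vein into heparin. Sampling: iv at 1 min to 8 h; oral at 5 min to 24 h. Plasma was separated by centrifugation at 2−8 °C and stored at −80 °C.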

[3] = test system: K562; assay: Antiproliferative activity against BCR-ABL dependent human K562 cells assessed as reduction in cell viability after 72 hrs by celltiter-glo/CCK8 assay; type: functional; details: K562, 72 h
How it was run: (§2)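 Cells were seeded at 1 to 3 × 10⁴ cells/mL with serial compound concentrations and incubated 72 h at 37 °C, 5% CO₂. Viability was read by CellTiter-Glo luminescence or CCK-8 absorbance (450/655 nm). GI50 values are from triplicate testing. GIST-T1 and CHO were grown in DMEM/10% FBS; GIST-882, GIST-48B and MV4-11 in IMDM/10% FBS; other lines in RPMI 1640/10% FBS.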

[4] = Antiproliferative activity against cKIT dependent human GISTT1 cells assessed as reduction in cell viability after 72 hrs by celltiter-glo/CCK8 assay; type: functional; details: GISTT1, 72 h; how it was run: as §2
[5] = target: Platelet-derived growth factor receptor beta (Homo sapiens, UniProt P09619); assay: Inhibition of human wild type partial length PDGFRbeta expressed in bacterial expression system assessed as residual activity at 1 uM by KinomeScan method
Platelet-derived growth factor receptor beta, sequence (P09619 whole entry): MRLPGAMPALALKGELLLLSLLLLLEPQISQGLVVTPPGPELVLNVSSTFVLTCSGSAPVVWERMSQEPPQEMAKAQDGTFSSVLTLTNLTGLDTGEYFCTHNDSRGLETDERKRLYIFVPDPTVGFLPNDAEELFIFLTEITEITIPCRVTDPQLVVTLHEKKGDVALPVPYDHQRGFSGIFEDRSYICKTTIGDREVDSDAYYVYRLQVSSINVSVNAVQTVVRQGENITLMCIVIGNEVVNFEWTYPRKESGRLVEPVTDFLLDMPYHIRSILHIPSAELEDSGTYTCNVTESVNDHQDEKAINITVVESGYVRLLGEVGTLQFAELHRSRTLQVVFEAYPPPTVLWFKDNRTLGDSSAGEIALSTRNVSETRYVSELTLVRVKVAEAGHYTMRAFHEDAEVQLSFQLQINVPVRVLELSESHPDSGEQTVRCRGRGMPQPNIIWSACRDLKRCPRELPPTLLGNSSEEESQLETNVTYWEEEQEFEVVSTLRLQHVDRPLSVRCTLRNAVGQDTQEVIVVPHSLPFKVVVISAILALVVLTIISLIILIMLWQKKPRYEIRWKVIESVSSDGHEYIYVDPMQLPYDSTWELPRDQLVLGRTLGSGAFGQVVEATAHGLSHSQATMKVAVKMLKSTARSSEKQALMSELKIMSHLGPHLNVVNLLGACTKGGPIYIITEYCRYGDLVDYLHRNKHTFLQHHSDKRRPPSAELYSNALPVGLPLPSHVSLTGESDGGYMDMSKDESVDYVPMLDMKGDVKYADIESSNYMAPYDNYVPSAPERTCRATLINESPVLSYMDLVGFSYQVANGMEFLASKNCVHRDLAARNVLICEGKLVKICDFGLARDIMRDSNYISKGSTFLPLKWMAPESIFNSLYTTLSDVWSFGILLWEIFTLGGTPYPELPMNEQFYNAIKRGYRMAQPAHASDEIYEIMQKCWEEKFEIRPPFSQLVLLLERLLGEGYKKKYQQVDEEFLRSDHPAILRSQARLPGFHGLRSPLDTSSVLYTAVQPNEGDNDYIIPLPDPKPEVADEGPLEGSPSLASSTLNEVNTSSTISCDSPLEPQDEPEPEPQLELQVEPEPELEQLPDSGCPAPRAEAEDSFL
How it was run: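 KinomeScan competitive binding panel of 468 kinases and mutants, compound tested at 1 μM; read-out is percent activity remaining (binding relative to control).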

[6] = test system: GIST882; assay: Induction of apoptosis in human GIST882 cells assessed as caspase 3 cleavage up to 3 uM after 72 hrs by Western blot analysis; type: functional, cell-based
[7] = test system: GISTT1; assay: Induction of apoptosis in human GISTT1 cells xenografted in nu/nu mouse at 25 to 100 mg/kg/day administered through oral gavage after 21 days by tunel assay; type: functional, organism-based
How it was run: (§3)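 Female nu/nu mice, 6 weeks old, received 5 × 10⁶ GIST-T1 cells in PBS/Matrigel (1:1) subcutaneously in the right flank. At 100−200 mm³, six mice per group were dosed daily by oral gavage at 25, 50 or 100 mg/kg/d in 0.5% methylcellulose/0.4% Tween80, or vehicle. Tumor volume was taken as (W²×L)/2, with body weight and tumor measured daily. Tumors were stained for Ki67 (IHC, 1:50 antibody) and by TUNEL.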

[8] = Antitumor activity against human GISTT1 cells xenografted in nu/nu mouse assessed as tumor growth inhibition at 100 mg/kg/day administered through oral gavage after 21 days; type: functional; details: 504 h, read-out: TGI; how it was run: as §3
[9] = target: Mast/stem cell growth factor receptor Kit (Homo sapiens) (UniProt P10721); assay: Inhibition in cKIT autophosphorylation at Y703 in human GISTT1 cells up to 10 uM after 2 hrs by Western blot analysis; type: cell-based
How it was run: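 Cells were washed in cold PBS, lysed in RIPA and immunoblotted for phospho and total proteins, including pPDGFRα Y849/PDGFRβ Y857 and β-actin.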

[10] = test system: GIST48B; assay: Induction of apoptosis in human GIST48B cells assessed as caspase 3 cleavage up to 3 uM after 72 hrs by Western blot analysis; type: functional, cell-based
[11] = Apparent clearance in Sprague-Dawley rat plasma at 10 mg/kg, po; type: ADME, organism-based; details: read-out: CL(app) (converted); how it was run: as §1

- inhibition [1]: Active
- clearance [2]: 83.1 mL/min/kg
- GI50 [3]: > 10 µM
- Activity [5]: 0.2%
- inhibition [9]: Active
- CL/F [11]: 215 mL/min/kg
Compound: Cc1ccc(NC(=O)c2cccc(C(F)(F)F)c2)cc1OC1CCN(C(=O)c2ccncc2)CC1
- GI50 [4]: 21 nM
- Activity [6]: Active
- Activity [7]: Active
- inhibition in vivo at 100 mg/kg/day [8]: 49%
- Activity [10]: inactive
